Measured values published in paper PMC12056735 (RSC Advances, 2025).
Where two headings read alike, the source gives them in different places.

Key:
MDA-MB-231 cells [1] = test: Cell cycle analysis, flow cytometry; assay type: cell-based, human; conditions: MDA-MB-231, 4.64 µM 7a, 48 h
[2] = Safety assay on normal cells, MTT assay; assay type: cell-based; conditions: human, WISH cells (normal amnion cell line)
Outline: (§1)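 MTT viability assay, run on normal WI-38 and WISH cells in parallel with MDA-MB-231 and MCF-7 breast cancer lines to judge selectivity. A series of test compounds and a reference drug were tested.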

Bcl-2 = test: ELISA for Bcl-2 in MDA-MB-231 cells; assay type: cell-based, human
MDA-MB-231 cells [3] = assay type: cell-based, human; conditions: cancer cells over normal cells
MDA-MB-231 cells [4] = test: Apoptosis analysis, Annexin V-FITC/PI flow cytometry; assay type: cell-based, human
Outline: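 Annexin V-FITC/PI flow cytometry on MDA-MB-231 cells exposed to test compound. Percentages of viable, early apoptotic, late apoptotic and necrotic cells are compared against an untreated control group of the same cells.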

[5] = Safety assay on normal cells, MTT assay; assay type: cell-based; conditions: human, WI-38 cells (normal lung fibroblast cell line)
Outline: as §1

MCF-7 cells = assay type: cell-based, human; conditions: cancer cells over normal cells
Bax = test: ELISA for Bax in MDA-MB-231 cells; assay type: cell-based, human; conditions: MDA-MB-231, 4.64 µM 7a, 72 h
VEGFR-2 = VEGFR-2 (Homo sapiens, UniProt P35968); test: biochemical
VEGFR-2, sequence (P35968 20-1356): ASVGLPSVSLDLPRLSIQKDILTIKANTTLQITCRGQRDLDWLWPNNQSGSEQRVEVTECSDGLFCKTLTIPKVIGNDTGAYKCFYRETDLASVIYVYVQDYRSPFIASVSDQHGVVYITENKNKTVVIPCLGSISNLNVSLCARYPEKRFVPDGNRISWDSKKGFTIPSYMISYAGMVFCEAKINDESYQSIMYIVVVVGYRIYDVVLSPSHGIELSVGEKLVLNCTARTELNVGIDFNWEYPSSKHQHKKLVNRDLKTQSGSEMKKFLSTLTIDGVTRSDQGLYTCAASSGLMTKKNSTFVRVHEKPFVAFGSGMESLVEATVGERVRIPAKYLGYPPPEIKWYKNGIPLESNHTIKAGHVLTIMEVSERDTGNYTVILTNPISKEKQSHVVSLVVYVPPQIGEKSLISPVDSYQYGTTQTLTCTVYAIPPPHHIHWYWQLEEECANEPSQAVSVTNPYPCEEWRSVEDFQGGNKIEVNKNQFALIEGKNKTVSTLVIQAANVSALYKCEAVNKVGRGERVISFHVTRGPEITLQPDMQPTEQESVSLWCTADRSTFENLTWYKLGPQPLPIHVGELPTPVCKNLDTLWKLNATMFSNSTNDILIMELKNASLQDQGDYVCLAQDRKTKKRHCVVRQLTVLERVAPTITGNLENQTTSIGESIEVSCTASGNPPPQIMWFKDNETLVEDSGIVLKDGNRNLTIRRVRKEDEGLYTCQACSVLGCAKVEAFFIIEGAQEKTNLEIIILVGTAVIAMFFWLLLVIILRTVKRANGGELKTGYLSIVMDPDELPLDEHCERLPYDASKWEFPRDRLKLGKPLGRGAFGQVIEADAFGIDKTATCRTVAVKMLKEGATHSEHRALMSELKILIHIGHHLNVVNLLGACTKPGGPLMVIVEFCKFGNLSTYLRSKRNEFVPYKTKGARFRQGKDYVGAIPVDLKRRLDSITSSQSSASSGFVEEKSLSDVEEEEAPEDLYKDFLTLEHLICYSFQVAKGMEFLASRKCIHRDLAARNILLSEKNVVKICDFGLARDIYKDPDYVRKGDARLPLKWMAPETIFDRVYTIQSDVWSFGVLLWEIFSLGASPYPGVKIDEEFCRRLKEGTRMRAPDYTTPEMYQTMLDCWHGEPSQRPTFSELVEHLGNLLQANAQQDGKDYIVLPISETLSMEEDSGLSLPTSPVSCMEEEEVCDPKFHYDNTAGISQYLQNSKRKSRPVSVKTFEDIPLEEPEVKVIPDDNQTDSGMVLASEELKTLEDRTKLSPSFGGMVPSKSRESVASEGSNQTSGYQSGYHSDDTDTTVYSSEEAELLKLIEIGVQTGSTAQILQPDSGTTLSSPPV

caspase-3 = test: ELISA for caspase-3 in MDA-MB-231 cells; assay type: cell-based, human
HCT-116 = conditions: cited from earlier work
MCF-7 = conditions: read-out: IC50 against MCF-7; cited from earlier work
[6] = MDA-MB-231, 4.64 µM 7a, 72 h, ELISA

SMILES | Cell cycle distribution, G0/G1 (MDA-MB-231 cells [1]) | Cell cycle distribution, G2/M (MDA-MB-231 cells [1]) | Cell cycle distribution, S (MDA-MB-231 cells [1]) | IC50 at 24 h [2] | Bcl-2 conc. (Bcl-2; [6]) | Bcl-2 FLD (Bcl-2; fold vs control MDA-MB-231 (FLD = 1), downregulated) | Selectivity index (SI) for MDA-MB-231 (MDA-MB-231 cells [3]) | viability at 4.64 µM (MDA-MB-231 cells [4]; Homo sapiens, MDA-MB-231, 48 h, read-out: Viable cells) | Early apoptosis (MDA-MB-231 cells [4]; MDA-MB-231, 4.64 µM 7a, 48 h) | Late apoptosis (MDA-MB-231 cells [4]; MDA-MB-231, 4.64 µM 7a, 48 h) | Necrosis (MDA-MB-231 cells [4]; MDA-MB-231, 4.64 µM 7a, 48 h) | IC50 at 24 h [5] | Selectivity index (SI) for MCF-7 (MCF-7 cells) | Bax conc. (Bax) | IC50 (VEGFR-2) | Caspase-3 conc. (caspase-3; [6]) | Caspase-3 FLD (caspase-3; fold vs control MDA-MB-231 (FLD = 1), upregulated) | IC50 (HCT-116; read-out: IC50 against HCT-116) | IC50 (HCT-116; read-out: IC50 against HCT-116 cells) | IC50 (MCF-7)
CC(=O)c1nn(-c2ccccc2Cl)/c(=N/N=C(\C)c2ccc(NC(=O)c3cccnc3)cc2)s1 [Compound 7a, N-(4-((E)-1-(((Z)-5-Acetyl-3-(2-chlorophenyl)-1,3,4-thiadiazol-2(3H)-ylidene)hydrazono)ethyl)phenyl)nicotinamide] | 33% | 8% | 59% | 57.7 ± 3.3 µM | 1.53 | 3.68 fold | 15.86 | 50% | 1.06% | 44.01% | 4.94% | 73.6 ± 3.8 µM | 8.14 | 394.72 | 0.095 ± 0.05 µM | 441.93 | 8.2 fold | – | – | –
CNC(=O)c1cc(Oc2ccc(NC(=O)Nc3ccc(Cl)c(C(F)(F)F)c3)cc2)ccn1 [Sorafenib] | – | – | – | 13.4 ± 1.1 µM | – | – | – | – | – | – | – | 10.6 ± 0.8 µM | – | – | – | – | – | 9.3 µM | 7.28 µM | 6.72 µM
